# In ChEMBL document CHEMBL1123413, “Synthesis and biological evaluation of 1-(1,2-benzisothiazol-3-yl)- and (1,2-benzisoxazol-3-yl)piperazine derivatives as potential antipsychotic agents” (J Med Chem, 1986):
# Tests used:
# [1] = Binding affinity against imipramine receptor was measured using radioligand ([3H]-imipramine) binding assay; parameters: species or system Rattus norvegicus
# Mus musculus [2] = organism: Mus musculus; experiment: Compound was tested for inhibition of spontaneous motor activity in mouse.; assay type: functional
# Dopamine receptor = experiment: Compound was tested for its effect on dopamine saturation analysis; assay type: protein assay
# [3] = Binding affinity against histamine receptor was measured using radioligand ([3H]-pyrilamine) binding assay
# Rattus norvegicus [4] = organism: Rattus norvegicus; experiment: Compound was tested for inhibition of conditioned avoidance response (CAR ); assay type: functional
# Outline: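 Rats trained to avoid an electric shock, test compound given orally, and block of the conditioned avoidance response scored. ED50 (mg/kg, po) with fiducial limits by the method of Berkson.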
# [5] = Binding affinity against Muscarinic acetylcholine receptor was measured using radioligand ([3H]QNB) binding assay
# [6] = molecular target: T1, Adrenergic receptor alpha-2 (Rattus norvegicus, UniProt P22086+P19328+P22909); experiment: Binding affinity against alpha-2 adrenergic receptor was measured using radioligand ([3H]clonidine) binding assay; assay type: protein assay
# T1 sequence (P22086 whole entry): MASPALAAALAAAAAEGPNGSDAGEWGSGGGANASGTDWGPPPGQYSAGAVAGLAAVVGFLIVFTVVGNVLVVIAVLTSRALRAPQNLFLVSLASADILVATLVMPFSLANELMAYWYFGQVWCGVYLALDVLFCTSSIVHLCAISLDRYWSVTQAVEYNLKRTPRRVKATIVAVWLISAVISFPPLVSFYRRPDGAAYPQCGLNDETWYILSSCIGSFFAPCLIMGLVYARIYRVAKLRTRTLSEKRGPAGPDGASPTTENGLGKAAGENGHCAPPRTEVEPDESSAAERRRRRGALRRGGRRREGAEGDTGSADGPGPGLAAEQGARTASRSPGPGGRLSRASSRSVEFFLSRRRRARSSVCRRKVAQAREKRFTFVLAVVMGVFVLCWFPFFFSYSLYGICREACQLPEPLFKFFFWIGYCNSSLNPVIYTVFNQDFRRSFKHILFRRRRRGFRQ
# T1 sequence (P19328 whole entry): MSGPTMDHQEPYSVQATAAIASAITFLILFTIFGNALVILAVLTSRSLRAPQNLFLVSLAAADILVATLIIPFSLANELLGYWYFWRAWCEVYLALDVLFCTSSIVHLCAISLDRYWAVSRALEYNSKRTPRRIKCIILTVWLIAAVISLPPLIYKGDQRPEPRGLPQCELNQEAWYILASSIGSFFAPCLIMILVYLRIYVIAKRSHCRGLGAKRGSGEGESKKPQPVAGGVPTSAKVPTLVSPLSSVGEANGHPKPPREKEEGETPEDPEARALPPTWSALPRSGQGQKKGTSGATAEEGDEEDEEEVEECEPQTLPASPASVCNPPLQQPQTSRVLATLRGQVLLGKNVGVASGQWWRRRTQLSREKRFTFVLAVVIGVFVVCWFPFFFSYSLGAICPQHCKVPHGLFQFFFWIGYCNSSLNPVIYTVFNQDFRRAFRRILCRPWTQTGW
# T1 sequence (P22909 whole entry): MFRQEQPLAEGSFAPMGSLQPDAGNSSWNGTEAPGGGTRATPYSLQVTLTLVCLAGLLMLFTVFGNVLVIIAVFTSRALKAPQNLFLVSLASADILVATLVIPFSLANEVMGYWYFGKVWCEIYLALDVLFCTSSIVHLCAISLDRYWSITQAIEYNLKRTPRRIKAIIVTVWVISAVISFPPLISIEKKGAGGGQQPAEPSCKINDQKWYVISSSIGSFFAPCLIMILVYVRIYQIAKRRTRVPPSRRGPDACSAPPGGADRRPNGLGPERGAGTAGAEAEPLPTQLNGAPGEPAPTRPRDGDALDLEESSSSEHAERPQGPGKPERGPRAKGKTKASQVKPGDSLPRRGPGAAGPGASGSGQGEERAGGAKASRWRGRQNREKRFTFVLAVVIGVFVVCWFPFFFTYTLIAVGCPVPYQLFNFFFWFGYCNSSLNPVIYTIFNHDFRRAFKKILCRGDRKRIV
# Rattus norvegicus [7] = organism: Rattus norvegicus; experiment: Compound was tested for inhibition of hexobarbatial potentiation in rat.; assay type: functional
# Outline: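 Hexobarbital sodium (40 mg/kg, ip) was given to nonfasted male rats 15, 30, 60 or 120 min after test drug, or 15 min after vehicle (distilled H2O or 0.5% methocel). Loss of righting reflex of 1-min duration was scored over about 10–15 min. Dose response at peak-effect time used 10 rats/dose; ED50 and fiducial limits by Berkson.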
# Rattus norvegicus [8] = organism: Rattus norvegicus; experiment: Compound was tested for its ability to induce catalepsy in rats.; assay type: functional
# Outline: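 Catalepsy was induced in rats with orally dosed compound as a predictor of extrapyramidal liability. ED50 (mg/kg, po) with fiducial limits by Berkson's method.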
# Mus musculus [9] = organism: Mus musculus; experiment: Compound was tested for inhibition of physostigmine lethality in mouse.; assay type: functional
# Outline: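 Groups of 10 nonfasted male mice dosed orally with test compound (initial 100 mg/kg) or vehicle (distilled H2O or 0.5% methocel). At 30 min, physostigmine given ip at 1.25 mg/kg, and lethality followed for up to 1 h. Active compounds retested at lower doses, 10 mice/dose, for dose response. ED50 by Berkson's method.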
compound,measurement,setting,value
Cl.O=C1CC2(CCCC2)CC(=O)N1CCCCN1CCN(c2nsc3ccccc23)CC1 [TIOSPIRONE HYDROCHLORIDE],IC50,[1],> 1000 nM
same,ED50,Mus musculus [2],17.3 mg/kg
same,Kd,Dopamine receptor,0.3337 nM
same,IC50,[3],142 nM
same,ED50,Rattus norvegicus [4],10.5 mg/kg
same,IC50,[5],> 1000 nM
same,IC50,[6],> 1000 nM
same,ED50,Rattus norvegicus [7],6.7 mg/kg
same,ED50,Rattus norvegicus [8],84.4 mg/kg
same,ED50,Mus musculus [9],294 mg/kg
